Bioassay records: PubChem, Broad Institute
An excerpt weighted towards active compounds, which were near 2.9% of everything screened.
SIRT5 inh – SIRT5 desuccinylase inhibitors, primary screen, biochemical, fluorescence imaging, single point, set 5; inhibition, % at 15 µM; 1.1% of 330,000 active; Purified SirT5, succinyl-peptide AMC, trypsin-coupled fluorescence; in the data active = inhibition above about 15%
S100A4 MyoIIA – inhibitors of S100A4-myosin IIA peptide binding, primary screen, biochemical, fluorescence polarization, TAMRA-MyoIIA peptide; Protein S100-A4 (Homo sapiens), P26447; inhibition, % at 10.7 µM; 0.14% of 360,000 active; AID 652163, 2013;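 active = mean inhibition of at least 70% across replicates, with every replicate also reaching that level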
Target sequence (P26447 whole entry, looked up): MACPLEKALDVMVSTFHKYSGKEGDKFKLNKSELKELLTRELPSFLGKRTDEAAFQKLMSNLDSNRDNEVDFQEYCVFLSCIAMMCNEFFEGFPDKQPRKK
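Compound dosing: one dose per compound; test system: human S100A4 monomer with TAMRA-labelled myosin IIA peptide; probe or stimulus: TAMRA-labelled myosin IIA heavy-chain peptide probe, 5 nM; medium: HEPES buffer with Ca2+, pH 7.2; schedule: 5 min incubation before reading; benchmarks: neutral control DMSO, positive control TFP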
DENV2 CPE – inhibitors of DENV2 cytopathic effect, primary screen, cell-based, plate reader, single concentration | DENV2-infected cells, cytopathic effect rescue | CPE inhibition, % at 9.99 µM | 1.7% of 350,000 active | AID 651640, 2012; in the data active = CPE inhibition above about 20%, passing the limit was not always enough; tested in BHK-21 cells
CAL PDZ FP-1 – CAL PDZ peptide-binding inhibitors, primary screen, biochemical, fluorescence polarization, Cer-tagged CAL PDZ, HTS; inhibition, % at 20 µM; Golgi-associated PDZ and coiled-coil motif-containing protein (Homo sapiens), Q9HD26; purified CAL PDZ, TMR-peptide fluorescence polarization, 1 h; AID 504414, 2011; 0.02% of 330,000 active;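 active = highest replicate inhibition of at least 40%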
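Control set: unlabelled peptide and DMSO controls / Material: purified CerCALP PDZ construct / Timing: 1 h incubation at room temperature before polarization reading / Doses: 20 µM, one dose / Detection: fluorescence polarization (mP)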
ERAP1 HTS inh – human ERAP1 aminopeptidase inhibitors, primary screen, biochemical, single point, plate reader. Endoplasmic reticulum aminopeptidase 1 (Homo sapiens), Q9NZ08. recombinant ERAP1, Leu-AMC fluorescence, 60 min. inhibition, % at 10.7 µM. 0.15% of 340,000 active;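 active = mean replicate inhibition of at least 30%, or all replicates individually reaching that 30% level; inactive = mean below 30% and not every replicate reaching it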
CAL PDZ FP-2 – untagged CAL PDZ binding inhibitors, primary screen, biochemical, fluorescence polarization, HTS; purified CAL PDZ, TMR-peptide fluorescence polarization, 1 h; Golgi-associated PDZ and coiled-coil motif-containing protein (Homo sapiens), Q9HD26; 0.92% of 300,000 active; inhibition, % at 24.9 µM; AID 602252, 2012;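 active = mean inhibition of at least 30% with at least half of replicates also reaching 30%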
Large screens that a line does not name were inactive.

O=[N+]([O-])c1ccc(N(CCO)CCO)c2c1no[n+]2[O-]	none (no result: SIRT5 inh, CAL PDZ FP-1, CAL PDZ FP-2)
O=C(NCCN1CCC2(CC1)C(=O)NCN2c1ccccc1)c1ccccc1F	DENV2 CPE 30.8 (no result: SIRT5 inh, CAL PDZ FP-1, CAL PDZ FP-2)
COC(=O)[C@H]1[C@H](CO)[C@H]2Cn3c(ccc(-c4ccncc4)c3=O)[C@@H]1N2CCc1ccccc1	none (no result: CAL PDZ FP-1, CAL PDZ FP-2)
CCOC(=O)[C@@H]1[C@@H]2NC(=S)N(C)[C@@]1(COCc1ccc(OC)cc1)Oc1ccccc12	none (no result: CAL PDZ FP-1, CAL PDZ FP-2)
CN1CCN(c2ccc([N+](=O)[O-])c3no[n+]([O-])c23)CC1	S100A4 MyoIIA 112.5
CN(C)C1C(=O)C(C(N)=O)=C(O)C2(O)C(=O)C3=C(O)c4c(O)cccc4C(C)(O)C3C(O)C12 (configuration not stated)	SIRT5 inh 40.4
CNC(=O)OCc1n(C)cc[n+]1C	ERAP1 HTS inh 83.7
O=C(O)[C@H]1[C@H](CO)[C@H]2Cn3c(ccc(-c4ccc(F)cc4)c3=O)[C@@H]1N2CC1CCCC1	none (no result: CAL PDZ FP-1, CAL PDZ FP-2)
